In ChEMBL document CHEMBL1123700, “2-[(3-Pyridinylmethyl)thio]pyrimidine derivatives: new bronchosecretolytic agents” (1987):

System: Canis familiaris
Test: Percent viscosity was determined in canine bronchial mucus, 1 hr after intravenous administration of 0.2 mg/kg
Assay type: functional, Canis lupus familiaris
Settings: not given
In short: (§1)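 Mongrel dogs (18-24 kg), food withheld 16 h, anesthetized with pentobarbital 40 mg/kg iv plus infusion of 0.1 mg kg-1 min-1. Compounds in isotonic NaCl, given iv; 0.9% NaCl as control. Bronchial mucus sampled by bronchoscope, dialyzed against water at 0 °C for 24 h, freeze-dried, taken up at 1% w/v in 0.1 M Tris pH 7. Viscosity 1 h after dosing expressed as % of initial, mean ± SD.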

| SMILES | Activity |
| --- | --- |
| Cl.c1cnc(SCc2cccnc2)nc1 | 28% |
| Nc1cc(O)nc(SCc2ccc(Cl)nc2)n1 | 84.2% |
| Nc1cc(O)nc(SCc2cccnc2)n1 | 76.3% |

System: Canis familiaris
Test: Percent viscosity was determined in canine bronchial mucus, 1 hr after intravenous administration of 0.5 mg/kg
Assay type: functional, Canis lupus familiaris
Settings: not given
In short: as §1

| SMILES | Activity |
| --- | --- |
| Cl.c1cnc(SCc2cccnc2)nc1 | 5.5% |
| Nc1cc(O)nc(SCc2ccc(Cl)nc2)n1 | 19.7% |
| Nc1cc(O)nc(SCc2cccnc2)n1 | 15.8% |

System: Mus musculus
Test: Bronchosecretory activity measured as tracheal secretion of phenol red in mouse after oral administration
Assay type: functional
Settings: not given
In short: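 Male NMRI mice, food withheld 24 h, water free. Compounds suspended in 0.5% carboxymethylcellulose just before use and given by gavage at 5 mL/kg. Phenol red given intraperitoneally; 50 min after dosing it is measured photometrically in tracheal lavage fluid. Output compared with mean of vehicle controls. ED50 (dose giving 50% increase over control) by linear regression with 95% confidence limits.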

| SMILES | ED50 |
| --- | --- |
| Cl.c1cnc(SCc2cccnc2)nc1 | 5.34 µmol/kg |
| c1cnc(SCc2cccnc2)nc1 [TASULDINE] | 4.82 µmol/kg |

Same assay, conditions: Mus musculus, po

| SMILES | ED50 |
| --- | --- |
| Cc1ccc(CSc2ncccn2)cn1 | 298 µmol/kg |
| N=c1cc(N)nc(SCc2cccnc2)[nH]1 | 272 µmol/kg |
| Cc1ccnc([S+]([O-])Cc2cccnc2)n1 (configuration not stated) | 30.9 µmol/kg |
| O=S(=O)(Cc1cccnc1)c1ccc(Cl)cc1 | 27.9 µmol/kg |
| [O-][S+](Cc1cccnc1)c1ccc(Cl)cc1 (configuration not stated) | 43.9 µmol/kg |
| c1cncc(CSC2=NCCS2)c1 | 20.3 µmol/kg |
| [O-][S+](Cc1ccncc1)c1ncccn1 (configuration not stated) | 391 µmol/kg |
| Cc1ccc2nc(SCc3cccnc3)oc2c1 | 51.2 µmol/kg |
| Cc1ccnc(SCc2cccnc2)n1 | 39.4 µmol/kg |
| Cc1cc(C)nc(SCc2cccnc2)n1 | 44.8 µmol/kg |
| c1ccc(CSc2ccccn2)nc1 | 21.8 µmol/kg |
| [O-][S+](Cc1cccnc1)c1ncccn1 (configuration not stated) | 7.82 µmol/kg |
| c1ccc(-c2nc(SCc3cccnc3)oc2-c2ccccc2)cc1 | 13.1 µmol/kg |
| COc1cccc(SCc2cccnc2)c1 | 182 µmol/kg |
| Cc1ccc(SCc2cccnc2)cc1 | 39.7 µmol/kg |
| c1cnc(SCc2ccncc2)nc1 | 41.7 µmol/kg |
| Cc1ccc(S(=O)(=O)Cc2cccnc2)cc1 | 141 µmol/kg |
| Cc1ccc([S+]([O-])Cc2cccnc2)cc1 (configuration not stated) | 149 µmol/kg |
| CC(Sc1ncccn1)c1cccnc1 (configuration not stated) | 42.6 µmol/kg |
| Nc1cc(O)nc(SCc2ccc(Cl)nc2)n1 | 8.3 µmol/kg |

| SMILES | ED50 |
| --- | --- |
| Cc1cc(O)nc(SCc2cccnc2)n1 | 64.3 µmol/kg |
| c1cncc(CSc2nc3ccccc3o2)c1 | 61.9 µmol/kg |
| Cc1ccc(C(C)Sc2ncccn2)cn1 (configuration not stated) | 432 µmol/kg |
| Oc1ccnc(SCc2cccnc2)n1 | 456 µmol/kg |
| Nc1ccnc(SCc2cccnc2)n1 | 22.9 µmol/kg |
| Cn1ccnc1S(=O)(=O)Cc1cccnc1 | 95.8 µmol/kg |
| Clc1ccc(SCc2cccnc2)cc1 | 22 µmol/kg |
| c1cnc(SCc2cccnc2)nc1 | 4.67 µmol/kg |
| c1cncc(CSc2ncnc3[nH]ncc23)c1 | 41.1 µmol/kg |
| c1cncc(CSc2ccc3ccccc3n2)c1 | 21.5 µmol/kg |
| Cn1ccnc1SCc1cccnc1 | 5.35 µmol/kg |
| Cn1ccnc1[S+]([O-])Cc1cccnc1 (configuration not stated) | 49.8 µmol/kg |
| Clc1ccc(CSc2ncccn2)cn1 | 84.1 µmol/kg |
| Nc1cc(O)nc(SCc2cccnc2)n1 | 8.93 µmol/kg |
| c1cncc(CSc2nc3ncccc3o2)c1 | 38 µmol/kg |
| c1cncc(CSc2nc3ccccc3[nH]2)c1 | 31.8 µmol/kg |
| Clc1ncccc1CSc1ncccn1 | 84.1 µmol/kg |
| c1ccc(SCc2cccnc2)nc1 | 7.63 µmol/kg |
| c1ccc(CSc2nc3ccccc3o2)nc1 | 157 µmol/kg |
| Nc1c(Br)cc(Br)cc1CN[C@H]1CC[C@H](O)CC1 [AMBROXOL] | 603 µmol/kg |

Same assay, conditions: Mus musculus, po; read-out: ED50

| SMILES | ED50 |
| --- | --- |
| CC(C)(C)NCC(O)c1ccc(O)c(CO)c1 (configuration not stated) [ALBUTEROL] | 12.5 µmol/kg |

System: Canis familiaris
Test: Percent viscosity was determined in canine bronchial mucus, 1 hr after intravenous administration of 0.1 mg/kg
Assay type: functional, Canis lupus familiaris
Settings: not given
In short: as §1

| SMILES | Activity |
| --- | --- |
| Cl.c1cnc(SCc2cccnc2)nc1 | 109% |

System: Mus musculus
Test: Bronchosecretory activity measured as tracheal secretion of phenol red in mouse after subcutaneous administration
Settings: not given

| SMILES | ED50 |
| --- | --- |
| C[N+](C)(C)CCOC(N)=O [CARBACHOL] | 0.2 µmol/kg |
| NCC(O)c1cccc(O)c1 (configuration not stated) [NORFENEFRINE] | 1.3 µmol/kg |
